Experimental data reported in ChEMBL document CHEMBL3259717, “Synthetic calanolides with bactericidal activity against replicating and nonreplicating Mycobacterium tuberculosis” (J Med Chem, 2014).
Converted amounts (≈) assume the structure as drawn. The source made the active and inactive calls. The calls are words filed in the database; no cut-off is given here.

How the values were obtained:
[1] = tested on: Mycobacterium tuberculosis; assay: Bactericidal activity against wild type Mycobacterium tuberculosis H37Rv infected in IFN-gamma-stimulated primary human monocyte-derived macrophages assessed as reduction of log10CFU at 30 times MIC incubated for 7 days followed by compound washout measured after 3 weeks; type: functional
How it was run: (§1)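 Monocytes from healthy donors isolated by CD14 selection. Differentiated 2 weeks in 40% human plasma with 0.5 ng/mL GM-CSF and TNF-alpha, 10% O2. Then 5 ng/mL IFN-gamma overnight, infected with wild-type Mtb at MOI 0.1. Compound added at 24 h, 1% DMSO final, 7 days. Viability inspected visually; lysed in 0.55% Triton-X and plated on 7H11/OADC for CFU.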

[2] = tested on: Mycobacterium tuberculosis; assay: Bactericidal activity against wild type Mycobacterium tuberculosis H37Rv infected in IFN-gamma-stimulated primary human monocyte-derived macrophages assessed as reduction of log10CFU at 1 ug/mL incubated for 7 days followed by compound washout measured after 3 weeks; type: functional; how it was run: as §1
[3] = tested on: Mycobacterium tuberculosis; assay: Bactericidal activity against non-replicating form of wild type Mycobacterium tuberculosis H37Rv assessed as reduction of log10CFU at 0.6 ug/mL after 7 to 8 days; type: functional
How it was run: (§2)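 Wild-type Mtb single-cell suspension at OD 0.01 (R) or 0.1 (NR, in NR medium, 1% O2) in 96-well plates with compound for 7 days. Serial dilution in 7H9-ADN, plated on 7H11 agar with glycerol and OADC for CFU.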

[4] = tested on: Mycobacterium tuberculosis; assay: Antibacterial activity against non-replicating form of wild type Mycobacterium tuberculosis H37Rv assessed as growth inhibition after 3 days by high-throughput screening assay; type: functional; conditions: 72 h
[5] = tested on: Mycobacterium tuberculosis; assay: Bactericidal activity against replicating form of wild type Mycobacterium tuberculosis H37Rv assessed as reduction of log10CFU at 0.6 ug/mL after 7 to 8 days; type: functional; how it was run: as §2
[6] = tested on: Mycobacterium tuberculosis; assay: Antibacterial activity against replicating form of wild type Mycobacterium tuberculosis H37Rv assessed as growth inhibition after 7 days by high-throughput screening assay; type: functional; conditions: 168 h
How it was run: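 Wild-type H37Rv in 7H9 with glycerol, tyloxapol, ADN, in 96-well plates. Set up as the 384-well screen: OD580 0.01 start, compound in DMSO, 7 days at 37 °C, 20% O2, 5% CO2. OD580 read; MIC90 = 90% growth inhibition vs DMSO control.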

[7] = Selectivity index, ratio of LD50 for human HepG2 cells to MIC90 for replicating form of Mycobacterium tuberculosis H37Rv; type: toxicity, cell-based; conditions: read-out: Selectivity Index
How it was run: (§3)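 HepG2 in DMEM with 10% FBS, pyruvate, glutamine, HEPES and nonessential amino acids, seeded 3000 cells/well in 384-well plates. Compound for 2 days at 1% final DMSO. ATP read by CellTiter-Glo luminescence. LD50 = 50% drop in ATP signal vs DMSO. SI = LD50/MIC90 against replicating Mtb.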

[8] = Cytotoxicity against human HepG2 cells assessed as decrease in ATP signal after 2 days by CellTiter-Glo assay; type: cell-based; conditions: read-out: LD50; how it was run: as §3
Escherichia coli = assay: Bactericidal activity against Escherichia coli at <= 25 ug/mL after 6 to 18 hrs; type: functional, organism-based
How it was run: (§4)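 Log-phase cultures in their own media (M. smegmatis 7H9/glycerol/tyloxapol; E. coli, P. aeruginosa LB; S. aureus Mueller-Hinton; C. albicans YM) diluted to OD 0.01 in 96-well plates. Compound or DMSO added. Incubated 8−48 h with shaking at 37 °C (Candida at 30 °C). OD600 read.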

Staphylococcus aureus = assay: Bactericidal activity against Staphylococcus aureus ATCC 29213 at <= 25 ug/mL after 6 to 18 hrs; type: functional, organism-based; how it was run: as §4
Candida albicans = assay: Fungicidal activity against Candida albicans at <= 25 ug/mL after 6 to 18 hrs; type: functional, organism-based; how it was run: as §4
[9] = tested on: Mycobacterium tuberculosis; assay: Bactericidal activity against wild type Mycobacterium tuberculosis H37Rv infected in IFN-gamma-stimulated primary human monocyte-derived macrophages assessed as reduction of log10CFU incubated for 7 days followed by compound washout measured after 3 weeks; type: functional; how it was run: as §1
[10] = tested on: Mycolicibacterium smegmatis; assay: Antibacterial activity against Mycobacterium smegmatis assessed as growth inhibition at 10 ug/mL after 24 to 48 hrs relative to control; type: functional; conditions: read-out: GI; how it was run: as §4
Pseudomonas aeruginosa = assay: Bactericidal activity against Pseudomonas aeruginosa PAO1 at <= 25 ug/mL after 6 to 18 hrs; type: functional, organism-based; how it was run: as §4

Compound	log10cfu [1]	log10cfu [2]	log10cfu [3]	MIC90 [4] [µg/mL]	log10cfu [5]	MIC90 [6] [µg/mL]	selectivity ratio [7]	CC50 at 48 h [8] [µg/mL]	Activity (Escherichia coli)	Activity (Staphylococcus aureus)	Activity (Candida albicans)	log10cfu [9]	inhibition of growth at 10 µg/mL [10] [%]	Activity (Pseudomonas aeruginosa)
CO[C@H]1/C=C/O[C@@]2(C)Oc3c(C)c(O)c4c(O)c(c(/C=N/N5CCN(C)CC5)c(O)c4c3C2=O)NC(=O)/C(C)=C\C=C\[C@H](C)[C@H](O)[C@@H](C)[C@@H](O)[C@@H](C)[C@H](OC(C)=O)[C@@H]1C [RIFAMPIN]	1	–	–	–	–	–	–	–	–	–	–	–	–	–
CCCc1cc(=O)oc2c1c1c(c3oc([N+](=O)[O-])cc32)C=CC(C)(C)O1	–	1.8	2.6	0.6 (≈ 1.69 µM)	3.1	0.3 (≈ 0.844 µM)	8	3 (≈ 8.44 µM)	–	–	–	–	–	–
CCCc1cc(=O)oc2c1c1c(c3oc([N+](=O)[O-])cc32)CCC(C)(C)O1	–	–	2.1	1 (≈ 2.8 µM)	2.6	0.6 (≈ 1.68 µM)	> 80	> 50	inactive	inactive	inactive	2	20	inactive
